Activity calls are given as the source filed them. No cut-off for these calls is given here.
What was measured:
Assay type in all cases: functional
SW-620 = test: Growth inhibition of human SW620 cells after 48 hrs by SRB assay; conditions: SW-620, 48 h
In short: (§1)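 NCI 60-cell-line panel, five-dose testing after preliminary screen; sulforhodamine B protein assay in DMEM with 10% FBS, 37 °C, 5% CO2, 100% humidity. Cells seeded and incubated 24 h before compound addition, then exposed 48 h. Absorbance read at 560 nm; growth percentage relative to control wells; GI50 taken as concentration giving 50% growth inhibition.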

SF-295 = test: Growth inhibition of human SF295 cells after 48 hrs by SRB assay; conditions: SF-295, 48 h; in short: as §1
PC-3 [1] = test: Cytotoxicity against human PC3 cells after 48 hrs assessed as inhibition of cell growth at 10 uM after 48 hrs by SRB assay relative to control; conditions: PC-3, 48 h, read-out: GI
In short: (§2)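 SRB protein assay in DMEM with 10% FBS at 37 °C, 5% CO2, 100% relative humidity. Cells seeded in 96-well plates, incubated 24 h, then exposed to drug at 10 µM for 48 h and processed per standard protocol. Absorbance read at 560 nm; growth percentage calculated for test wells relative to control wells.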

MDA-MB-435 = test: Growth inhibition of human MDA-MB-435 cells after 48 hrs by SRB assay; conditions: MDA-MB-435, 48 h
In short: (§3)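 NCI 60-cell-line screen: after preliminary screening, tested at five dose concentrations on 59 human tumour lines covering leukemia, lung, colon, CNS, melanoma, ovarian, renal, prostate and breast.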

SNB-75 = test: Growth inhibition of human SNB75 cells after 48 hrs by SRB assay; conditions: SNB-75, 48 h; in short: as §1
T47D = test: Growth inhibition of human T47D cells after 48 hrs by SRB assay; in short: as §1
HCT-15 = test: Growth inhibition of human HCT15 cells after 48 hrs by SRB assay; conditions: HCT-15, 48 h; in short: as §3
MCF7 [2] = test: Cell cycle arrest in human MCF7 cells assessed as accumulation at G1 phase at 4 uM after 24 hrs by FACS analysis (reference value: 58.33%)
SR = test: Growth inhibition of human SR cells after 48 hrs by SRB assay; in short: as §1
CAKI-1 = test: Growth inhibition of human Caki1 cells after 48 hrs by SRB assay; conditions: CAKI-1, 48 h; in short: as §3
MDA-MB-468 = test: Growth inhibition of human MDA-MB-468 cells after 48 hrs by SRB assay; in short: as §3
MCF7 [3] = test: Cell cycle arrest in human MCF7 cells assessed as accumulation at G2/M phase at 4 uM after 24 hrs by FACS analysis (reference value: 34.88%)
RXF 393 = test: Growth inhibition of human RXF393 cells after 48 hrs by SRB assay; conditions: RXF 393, 48 h; in short: as §3
SN12C = test: Growth inhibition of human SN12C cells after 48 hrs by SRB assay; in short: as §1
NCI-H23 = test: Growth inhibition of human NCI-H23 cells after 48 hrs by SRB assay; conditions: NCI-H23, 48 h; in short: as §3
COLO 205 = test: Cytotoxicity against human COLO205 cells after 48 hrs assessed as inhibition of cell growth at 10 uM after 48 hrs by SRB assay relative to control; conditions: COLO 205, 48 h, read-out: GI; in short: as §2
LOX IMVI = test: Growth inhibition of human LOXIMVI cells after 48 hrs by SRB assay; in short: as §3
MOLT-4 = test: Growth inhibition of human MOLT4 cells after 48 hrs by SRB assay; conditions: MOLT-4, 48 h; in short: as §3
HEp-2 = test: Cytotoxicity against human Hep2 cells after 48 hrs assessed as inhibition of cell growth at 10 uM after 48 hrs by SRB assay relative to control; conditions: HEp-2, 48 h, read-out: GI; in short: as §2
PC-3 [4] = test: Growth inhibition of human PC3 cells after 48 hrs by SRB assay; conditions: PC-3, 48 h; in short: as §3
786-0 = test: Growth inhibition of human 786-0 cells after 48 hrs by SRB assay; conditions: 786-0, 48 h; in short: as §3
NCI-H460 = test: Growth inhibition of human NCI-H460 cells after 48 hrs by SRB assay; conditions: NCI-H460, 48 h; in short: as §3
UACC-62 = test: Growth inhibition of human UACC62 cells after 48 hrs by SRB assay; conditions: UACC-62, 48 h; in short: as §1
Malme-3M = test: Growth inhibition of human MALME-3M cells after 48 hrs by SRB assay; in short: as §3
OVCAR-5 = test: Growth inhibition of human OVCAR5 cells after 48 hrs by SRB assay; conditions: OVCAR-5, 48 h; in short: as §3
IGROV-1 = test: Growth inhibition of human IGROV1 cells after 48 hrs by SRB assay; conditions: IGROV-1, 48 h; in short: as §3
K562 = test: Growth inhibition of human K562 cells after 48 hrs by SRB assay; conditions: K562, 48 h; in short: as §3
OVCAR-8 = test: Growth inhibition of human OVCAR8 cells after 48 hrs by SRB assay; conditions: OVCAR-8, 48 h; in short: as §3
SNB-19 = test: Growth inhibition of human SNB19 cells after 48 hrs by SRB assay; conditions: SNB-19, 48 h; in short: as §1
HT-29 = test: Growth inhibition of human HT-29 cells after 48 hrs by SRB assay; conditions: HT-29, 48 h; in short: as §3
OVCAR-4 = test: Growth inhibition of human OVCAR4 cells after 48 hrs by SRB assay; conditions: OVCAR-4, 48 h; in short: as §3
NCI-H322M = test: Growth inhibition of human NCI-H322M cells after 48 hrs by SRB assay; in short: as §3
DU-145 = test: Growth inhibition of human DU145 cells after 48 hrs by SRB assay; conditions: DU-145, 48 h; in short: as §3
CCRF-CEM = test: Growth inhibition of human CCRF-CEM cells after 48 hrs by SRB assay; in short: as §3
A498 = test: Growth inhibition of human A498 cells after 48 hrs by SRB assay; conditions: A498, 48 h; in short: as §3
MDA-MB-231 = test: Growth inhibition of human MDA-MB-231 cells after 48 hrs by SRB assay; conditions: MDA-MB-231, 48 h; in short: as §3
SK-MEL-5 = test: Growth inhibition of human SK-MEL-5 cells after 48 hrs by SRB assay; conditions: SK-MEL-5, 48 h; in short: as §1
MCF7 [5] = test: Cell cycle arrest in human MCF7 cells assessed as accumulation at S phase at 4 uM after 24 hrs by FACS analysis (reference value: 6.79%)
SF-268 = test: Growth inhibition of human SF268 cells after 48 hrs by SRB assay; conditions: SF-268, 48 h; in short: as §3
KM12 = test: Growth inhibition of human KM12 cells after 48 hrs by SRB assay; conditions: KM12, 48 h; in short: as §3
SK-OV-3 = test: Growth inhibition of human SKOV3 cells after 48 hrs by SRB assay; conditions: SK-OV-3, 48 h; in short: as §1
Hs-578T = test: Growth inhibition of human Hs578T cells after 48 hrs by SRB assay; in short: as §3
A549 = test: Growth inhibition of human A549 cells after 48 hrs by SRB assay; conditions: A549, 48 h; in short: as §3

COc1ccc(/C=C\c2cc(OC)c(OC)c(OC)c2)cc1OCC(=O)Nc1ccc2nc(C)sc2c1
GI50 (SW-620): 4700 nM
GI50 (SF-295): 2450 nM
inhibition of growth at 10 µM (PC-3 [1]): 61%
GI50 (MDA-MB-435): 2130 nM
GI50 (SNB-75): 1550 nM
GI50 (T47D): 9410 nM
GI50 (HCT-15): 2800 nM
Activity (MCF7 [2]): 55.2%
GI50 (SR): 2930 nM
GI50 (CAKI-1): 2190 nM
GI50 (MDA-MB-468; MDA-MB-468, 48 h): 2390 nM
Activity (MCF7 [3]): 37.09%
GI50 (RXF 393): 5060 nM
GI50 (SN12C): 3530 nM
GI50 (NCI-H23): 2530 nM
inhibition of growth at 10 µM (COLO 205): 17%
GI50 (LOX IMVI): 2640 nM
GI50 (MOLT-4): 2110 nM
inhibition of growth at 10 µM (HEp-2): 40%
GI50 (PC-3 [4]): 2800 nM
GI50 (786-0): 7550 nM
GI50 (NCI-H460): 3360 nM
GI50 (UACC-62): 2190 nM
GI50 (Malme-3M): 2840 nM
GI50 (OVCAR-5): 6690 nM
GI50 (IGROV-1): 3720 nM
GI50 (K562): 2190 nM
GI50 (OVCAR-8): 2120 nM
GI50 (SNB-19): 3890 nM
GI50 (HT-29): 3310 nM
GI50 (OVCAR-4): 2640 nM
GI50 (NCI-H322M): 6740 nM
GI50 (DU-145): 3810 nM
GI50 (CCRF-CEM): 3410 nM
GI50 (A498): 4180 nM
GI50 (MDA-MB-231): 5450 nM
GI50 (SK-MEL-5): 1970 nM
Activity (MCF7 [5]): 7.71%
GI50 (SF-268): 3610 nM
GI50 (KM12): 3790 nM
GI50 (SK-OV-3): 5270 nM
GI50 (Hs-578T): 4320 nM
GI50 (A549): 2100 nM

COc1ccc2nc(NC(=O)COc3cc(/C=C\c4cc(OC)c(OC)c(OC)c4)ccc3OC)sc2c1
GI50 (SW-620): 5100 nM
GI50 (SF-295): 1840 nM
inhibition of growth at 10 µM (PC-3 [1]): 33%
GI50 (MDA-MB-435): 1160 nM
GI50 (SNB-75): 1910 nM
GI50 (T47D): 4030 nM
GI50 (HCT-15): 2890 nM
Activity (MCF7 [2]): 62.81%
GI50 (SR): 3690 nM
GI50 (CAKI-1): 3200 nM
GI50 (MDA-MB-468; MDA-MB-468, 48 h): 2290 nM
Activity (MCF7 [3]): 30.07%
GI50 (RXF 393): 2500 nM
GI50 (SN12C): 5750 nM
GI50 (NCI-H23): 3910 nM
inhibition of growth at 10 µM (COLO 205): 56%
GI50 (LOX IMVI): 4170 nM
GI50 (MOLT-4): 3870 nM
inhibition of growth at 10 µM (HEp-2): 71%
GI50 (PC-3 [4]): 4450 nM
GI50 (786-0): 7520 nM
GI50 (NCI-H460): 3730 nM
GI50 (UACC-62): 5930 nM
GI50 (Malme-3M): inactive
GI50 (OVCAR-5): 5890 nM
GI50 (IGROV-1): 7000 nM
GI50 (K562): 3600 nM
GI50 (OVCAR-8): 5280 nM
GI50 (SNB-19): 6300 nM
GI50 (HT-29): 3340 nM
GI50 (OVCAR-4): 5310 nM
GI50 (NCI-H322M): inactive
GI50 (DU-145): 2040 nM
GI50 (CCRF-CEM): 3870 nM
GI50 (A498): 3500 nM
GI50 (MDA-MB-231): 5400 nM
GI50 (SK-MEL-5): 2680 nM
Activity (MCF7 [5]): 7.12%
GI50 (SF-268): 4310 nM
GI50 (KM12): 3120 nM
GI50 (SK-OV-3): 4690 nM
GI50 (Hs-578T): 4150 nM
GI50 (A549): 5190 nM

COc1ccc(/C=C\c2cc(OC)c(OC)c(OC)c2)cc1O [COMBRETASTATIN A4]
GI50 (SW-620): 3 nM
GI50 (SF-295): 3 nM
inhibition of growth at 10 µM (PC-3 [1]): 76%
GI50 (MDA-MB-435): 1 nM
GI50 (SNB-75): 7 nM
GI50 (T47D): 10000 nM
GI50 (HCT-15): 3 nM
Activity (MCF7 [2]): 24.5%
GI50 (SR): 3 nM
GI50 (CAKI-1): 25 nM
GI50 (MDA-MB-468): inactive
Activity (MCF7 [3]): 61.23%
GI50 (RXF 393): 2 nM
GI50 (SN12C): 6 nM
GI50 (NCI-H23): 3 nM
inhibition of growth at 10 µM (COLO 205): 63%
GI50 (LOX IMVI): 3 nM
GI50 (MOLT-4): 3 nM
inhibition of growth at 10 µM (HEp-2): 64%
GI50 (PC-3 [4]): 1 nM
GI50 (786-0): 100 nM
GI50 (NCI-H460): 7 nM
GI50 (UACC-62): 5 nM
GI50 (Malme-3M): 19 nM
GI50 (OVCAR-5): 100 nM
GI50 (IGROV-1): 15 nM
GI50 (K562): 2 nM
GI50 (OVCAR-8): 3 nM
GI50 (SNB-19): 3 nM
GI50 (HT-29): 100 nM
GI50 (OVCAR-4): 15 nM
GI50 (NCI-H322M): 3 nM
GI50 (DU-145): 1 nM
GI50 (CCRF-CEM): 2 nM
GI50 (A498): 6 nM
GI50 (MDA-MB-231): 1 nM
GI50 (SK-MEL-5): 3 nM
Activity (MCF7 [5]): 14.27%
GI50 (SF-268): 6 nM
GI50 (KM12): 5 nM
GI50 (SK-OV-3): 63 nM
GI50 (Hs-578T): 1 nM
GI50 (A549): 15 nM

From ChEMBL document CHEMBL2086239, “Synthesis and biological evaluation of combretastatin-amidobenzothiazole conjugates as potential anticancer agents” (Eur J Med Chem, 2012)
